This is an account of results in ChEMBL document CHEMBL3817820, “Development of Potent and Selective Inhibitors for Group VIA Calcium-Independent Phospholipase A2 Guided by Molecular Dynamics and Structure-Activity Relationships” (J Med Chem, 2016).

For experiment [1], the target named is T1, Phospholipase A2 group V (Homo sapiens) (UniProt P39877).
T1 sequence (whole entry): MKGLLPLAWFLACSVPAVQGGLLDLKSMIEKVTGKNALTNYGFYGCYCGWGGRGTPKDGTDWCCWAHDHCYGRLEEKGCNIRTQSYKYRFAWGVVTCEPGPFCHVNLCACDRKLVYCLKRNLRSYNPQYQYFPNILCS
Nature of the experiment: Inhibition of human group V sPLA2 at 0.091 mol fraction using arachidonyl-1-14C PAPC by mixed micelles modified Dole assay.

Experiment [2] addresses T2, 85/88 kDa calcium-independent phospholipase A2 (Homo sapiens) (UniProt O60733).
T2 sequence (whole entry): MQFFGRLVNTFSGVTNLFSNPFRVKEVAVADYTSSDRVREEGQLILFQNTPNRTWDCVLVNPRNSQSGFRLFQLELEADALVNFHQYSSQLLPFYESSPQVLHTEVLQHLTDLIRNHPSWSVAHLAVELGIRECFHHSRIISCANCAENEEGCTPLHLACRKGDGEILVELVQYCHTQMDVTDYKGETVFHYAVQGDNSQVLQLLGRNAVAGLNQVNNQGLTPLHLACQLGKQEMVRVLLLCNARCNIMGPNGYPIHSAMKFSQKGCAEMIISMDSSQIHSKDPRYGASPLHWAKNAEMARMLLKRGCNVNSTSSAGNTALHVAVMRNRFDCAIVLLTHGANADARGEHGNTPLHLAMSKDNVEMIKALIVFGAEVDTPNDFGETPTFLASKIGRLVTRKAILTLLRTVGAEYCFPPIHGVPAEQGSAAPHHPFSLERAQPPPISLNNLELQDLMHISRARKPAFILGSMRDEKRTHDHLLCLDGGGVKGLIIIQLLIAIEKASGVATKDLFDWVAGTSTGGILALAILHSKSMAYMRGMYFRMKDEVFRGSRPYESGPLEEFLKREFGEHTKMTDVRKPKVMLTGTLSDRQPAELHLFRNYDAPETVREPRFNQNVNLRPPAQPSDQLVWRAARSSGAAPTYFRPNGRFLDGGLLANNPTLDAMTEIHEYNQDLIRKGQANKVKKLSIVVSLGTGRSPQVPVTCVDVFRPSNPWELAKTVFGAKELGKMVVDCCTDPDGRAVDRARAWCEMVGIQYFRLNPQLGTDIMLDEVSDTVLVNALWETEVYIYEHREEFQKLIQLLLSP
Nature of the experiment: Inhibition of human group VIA iPLA2 at 0.091 mol fraction using arachidonyl-1-14C PAPC by mixed micelles modified Dole assay. The gist of the method:
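Substrate micelles: 400 μM Triton X-100, 98.3 μM PAPC, 1.7 μM arachidonyl-1-14C PAPC. Buffer: 100 mM HEPES pH 7.5, 2 mM ATP, 4 mM DTT. Inhibitor tested at 0.091 mole fraction from a 5 mM DMSO stock; percent inhibition determined.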

Experiment [3] addresses T3, Cytosolic phospholipase A2 (Homo sapiens) (UniProt P47712).
T3 sequence (whole entry): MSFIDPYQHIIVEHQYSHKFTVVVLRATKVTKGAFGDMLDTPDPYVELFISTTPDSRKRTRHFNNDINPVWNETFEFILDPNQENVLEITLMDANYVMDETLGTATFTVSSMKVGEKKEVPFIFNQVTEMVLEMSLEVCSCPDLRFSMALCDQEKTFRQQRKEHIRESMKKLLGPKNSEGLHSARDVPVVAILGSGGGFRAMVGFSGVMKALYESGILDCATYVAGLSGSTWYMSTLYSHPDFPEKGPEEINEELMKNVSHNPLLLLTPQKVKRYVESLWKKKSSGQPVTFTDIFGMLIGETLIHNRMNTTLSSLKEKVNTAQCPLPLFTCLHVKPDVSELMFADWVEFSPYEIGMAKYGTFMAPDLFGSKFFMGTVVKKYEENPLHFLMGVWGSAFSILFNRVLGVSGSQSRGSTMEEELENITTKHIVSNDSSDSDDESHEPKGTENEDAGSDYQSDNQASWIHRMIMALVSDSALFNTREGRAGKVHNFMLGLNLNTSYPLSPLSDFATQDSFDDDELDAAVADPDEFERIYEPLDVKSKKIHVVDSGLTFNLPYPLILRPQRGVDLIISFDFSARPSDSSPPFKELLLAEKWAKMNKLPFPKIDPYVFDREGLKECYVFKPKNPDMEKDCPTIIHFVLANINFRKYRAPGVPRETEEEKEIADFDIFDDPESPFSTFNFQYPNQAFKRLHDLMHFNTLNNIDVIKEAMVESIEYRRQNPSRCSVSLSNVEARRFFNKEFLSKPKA
Nature of the experiment: Inhibition of human group IVA cPLA2 at 0.091 mol fraction using arachidonyl-1-14C PAPC by mixed micelles modified Dole assay. The gist of the method: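 Buffer: 100 mM HEPES pH 7.5 with 90 μM CaCl2, 2 mM DTT and 0.1 mg/ml BSA. Inhibitor screened at 0.091 mole fraction, added from a 5 mM DMSO stock; percent inhibition recorded.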

Experiment [4] addresses T2, 85/88 kDa calcium-independent phospholipase A2 (Homo sapiens). Nature of the experiment: Inhibition of human group VIA iPLA2 using arachidonyl-1-14C PAPC by mixed micelles modified Dole assay. Summed up:
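Run in the same micelle substrate (Triton X-100/PAPC/14C-PAPC) in 100 mM HEPES pH 7.5, 2 mM ATP and 4 mM DTT, on compounds showing over 95% inhibition in the screen. Percent inhibition plotted against log mole fraction; XI(50) and its error obtained by nonlinear regression.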

The term inhibition denotes the drop in the measured response relative to a control, in per cent. In the case of `COc1ccc(CCSCC(=O)C(F)(F)C(F)(F)F)cc1`, the inhibition came to 28% in experiment [1], 100% in experiment [2] and 61% in experiment [3]. For the same compound, in experiment [4], the XI50 was found to be 0.00012.
In the case of `COc1ccc(CCSCC(=O)C(F)(F)F)cc1`, the inhibition in experiment [1] is less than 25%; in experiment [2] it was 96%; in experiment [3] it was 60%. In experiment [4], the XI50 was determined as 9e-05.
The matching figures for `O=C(CSCCc1ccccc1)C(F)(F)C(F)(F)F`: less than 25%, 99%, less than 25% and 0.00015.
In the case of `COc1ccc(CCSCC(=O)c2noc(C(C)(C)C)n2)cc1`, the values for the inhibition in experiment [1], in experiment [2] and in experiment [3] were 38%, 98% and 70%, respectively. The XI50 in experiment [4] stood at 0.0057.
Take `O=C(CSCCc1ccc2ccccc2c1)C(F)(F)F`: the inhibition in experiment [1] is 32%; in experiment [2], 99%; in experiment [3] it was 88%. Further, the XI50 in experiment [4] worked out at 0.0002.
As for `COc1ccc(CCCCC(=O)c2noc(C(C)(C)C)n2)cc1`, the results for the inhibition in experiment [1], in experiment [2] and in experiment [3] were 35%, 64% and 52%, respectively.
